The source of these data is ChEMBL document CHEMBL1134409, “Design, synthesis, and discovery of a novel CCR1 antagonist” (J Med Chem, 2001).

In general, IC50 refers to the concentration that gives 50% inhibition.

Test [1] has as its target T1, C-C chemokine receptor type 1 (Homo sapiens, UniProt P32246).
T1 sequence (P32246 whole entry): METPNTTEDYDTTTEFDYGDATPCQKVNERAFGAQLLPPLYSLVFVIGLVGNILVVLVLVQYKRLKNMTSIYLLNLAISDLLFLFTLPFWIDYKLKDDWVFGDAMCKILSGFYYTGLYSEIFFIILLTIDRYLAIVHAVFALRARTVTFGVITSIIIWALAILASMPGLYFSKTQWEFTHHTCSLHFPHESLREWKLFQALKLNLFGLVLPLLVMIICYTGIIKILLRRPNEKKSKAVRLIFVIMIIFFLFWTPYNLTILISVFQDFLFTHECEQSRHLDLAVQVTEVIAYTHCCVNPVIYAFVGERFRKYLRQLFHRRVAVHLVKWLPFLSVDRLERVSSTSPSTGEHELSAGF
Kind of test: Inhibitory activity against [125I]-MIP-1 alpha binding to human CCR1 receptors. A digest of the protocol:
(§1)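 Whole-cell binding. CHO cells transfected with the CCR receptor were detached with PBS(-) containing 2 mM EDTA and resuspended in Krebs-Ringer phosphate buffer with 0.1% BSA and 0.1% glucose. 1 × 10^5 cells were incubated with 50 pM 125I-chemokine plus antagonist for 1 h at 37 °C to reach equilibrium. Nonspecific binding was taken with 100 nM unlabeled chemokine. Ice-cold buffer was then added.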

The target in test [2] is T2, C-C chemokine receptor type 1 (Mus musculus, UniProt P51675).
T2 sequence (P51675 whole entry): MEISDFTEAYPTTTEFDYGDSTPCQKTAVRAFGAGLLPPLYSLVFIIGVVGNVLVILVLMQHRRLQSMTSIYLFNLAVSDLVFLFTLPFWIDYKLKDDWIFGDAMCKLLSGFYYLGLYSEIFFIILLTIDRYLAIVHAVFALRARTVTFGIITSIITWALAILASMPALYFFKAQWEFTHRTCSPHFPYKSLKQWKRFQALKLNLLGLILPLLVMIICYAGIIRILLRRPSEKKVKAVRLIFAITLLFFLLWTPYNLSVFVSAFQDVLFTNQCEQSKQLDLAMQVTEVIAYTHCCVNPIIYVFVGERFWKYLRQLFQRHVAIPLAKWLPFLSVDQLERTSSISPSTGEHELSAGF
Kind of test: Inhibitory activity against [125I]-MIP-1 alpha binding to mouse CCR1 receptors. A digest of the protocol: as §1

On to `C=CC[N+]1(CC2CCCCCCC2)CCC(NC(=O)C2c3ccccc3Oc3ccccc32)CC1` (stereo not drawn), for which the IC50 is 0.0097 µM in test [1] and 0.67 µM in test [2].

`CC[N+]1(C/C2=C/CCCCCC2)CCC(NC(=O)C2c3ccccc3Oc3ccccc32)CC1` (stereo not drawn): the 50% inhibitory concentration (IC50) in test [1] was determined as 0.002 µM; in test [2], 0.063 µM.

In the case of `O=C(NC1CCN(Cc2ccc3ccccc3c2)CC1)C1c2ccccc2Oc2ccccc21`, the half-maximal inhibitory concentration (IC50) in test [1] and in test [2] was over 10 µM each time.

`C[N+]1(CC2CCCCCCC2)CCC(NC(=O)C2c3cc(Br)ccc3Oc3ccc(Br)cc32)CC1` (stereo not drawn) yielded an IC50 in test [2] of 0.24 µM.

In the case of `CC[N+]1(CC2CCCCCCC2)CCC(NC(=O)C2c3cc(Br)ccc3Oc3ccc(Br)cc32)CC1` (stereo not drawn), the 50% inhibitory concentration (IC50) in test [1] turned out to be 0.0033 µM; in test [2], 0.14 µM.

In the case of `C[N+]1(CC2CCCCCCC2)CCC(NC(=O)C2c3cc(Cl)ccc3Oc3ccc(Cl)cc32)CC1` (stereo not drawn), the IC50 in test [1] amounted to 0.017 µM; in test [2] it was 0.71 µM.

Take `CCC[N+]1(CC2CCCCCCC2)CCC(NC(=O)C2c3cc(Br)ccc3Oc3ccc(Br)cc32)CC1` (stereo not drawn): the results for the IC50 in test [1] and in test [2] were 0.0031 µM and 0.14 µM, respectively.

Take `CCC[N+]1(C/C2=C/CCCCCC2)CCC(NC(=O)C2c3ccccc3Oc3ccccc32)CC1` (stereo not drawn): the IC50 in test [1] was 0.0028 µM; in test [2] it was 0.27 µM.

As to `C[N+]1(CC2CCCCCCC2)CCC(NC(=O)c2c3ccccc3cc3ccccc23)CC1` (stereo not drawn), the IC50 is 1.8 µM in test [1] and over 10 µM in test [2].

`O=C(NC1CCN(Cc2ccccc2)CC1)C1c2ccccc2Oc2ccccc21`: the IC50 in test [1] and in test [2] was over 10 µM throughout.

Consider `CC[N+]1(CC2CCCCCCC2)CCC(NC(=O)C2c3ccccc3Oc3ccccc32)CC1` (stereo not drawn), for which the 50% inhibitory concentration (IC50) in test [2] is 0.66 µM.

Turning to `O=C(NC1CCN(C/C2=C/CCCCCC2)CC1)C1c2ccccc2Oc2ccccc21`, the results for the IC50 in test [1] and in test [2] were 0.051 µM and 0.59 µM, respectively.

For `O=C(NC1CCN(CC2CCCCCCC2)CC1)C1c2cc(Cl)ccc2Oc2ccc(Cl)cc21`, the 50% inhibitory concentration (IC50) in test [1] and in test [2] was over 10 µM in each case.

With `CC[N+]1(C/C2=C/CCCCCC2)CCC(NC(=O)C2c3cc(Br)ccc3Oc3ccc(Br)cc32)CC1` (stereo not drawn), the half-inhibitory concentration (IC50) in test [1] turned out to be 0.0019 µM; in test [2], 0.012 µM.

As to `O=C(NC1CCN(CC2CCCCCCC2)CC1)C1c2ccccc2Oc2ccccc21`, the results for the half-inhibitory concentration (IC50) in test [1] and in test [2] were 0.14 µM and over 10 µM, respectively.

Consider `CCCCCCN1CCC(NC(=O)C2c3ccccc3Oc3ccccc32)CC1`, for which the 50% inhibitory concentration (IC50) in test [1] was 0.51 µM; in test [2], over 10 µM.

Turning to `O=C(NC1CCN(CC2CCCCCCC2)CC1)c1c2ccccc2cc2ccccc12`, the IC50 in test [1] and in test [2] was over 10 µM in each case.

Regarding `O=C(NC1CCN(CC2CCCCC2)CC1)C1c2ccccc2Oc2ccccc21`, the concentration for half-maximal inhibition (IC50) in test [1] was 0.2 µM; in test [2] it was over 10 µM.

With `C[N+]1(CC2CCCCCCC2)CCC(NC(=O)C2c3ccccc3Oc3ccccc32)CC1` (stereo not drawn), the IC50 in test [1] was determined as 0.014 µM; in test [2] it was 2.1 µM.

As to `N#CC(CCCN1CCC(O)(c2ccc(Cl)cc2)CC1)(c1ccccc1)c1ccccc1` [BERLEX COMPOUND], the half-inhibitory concentration (IC50) in test [1] was 0.048 µM; in test [2], 5 µM.

`O=C(NC1CC[N+](Cc2ccccc2)(CC2CCCCCCC2)CC1)C1c2ccccc2Oc2ccccc21` (stereo not drawn): the IC50 stood at 0.37 µM in test [1] and 1.3 µM in test [2].

For the compound `CC[N+]1(C/C2=C/CCCCCC2)CCC(NC(=O)C2c3cc(Cl)ccc3Oc3ccc(Cl)cc32)CC1` (stereo in doubt; 2q), the half-maximal inhibitory concentration (IC50) in test [1] is 0.0012 µM; in test [2] it was 0.012 µM.

With `C[N+]1(CC2CCCCCCC2)CCC(NC(=O)C(O)(c2ccccc2)c2ccccc2)CC1` (stereo not drawn), the 50% inhibitory concentration (IC50) was 2.1 µM in test [1] and over 10 µM in test [2].

Take `CC[N+]1(C/C2=C/CCCCCC2)CCC(NC(=O)C2c3cc(Cl)ccc3Oc3ccc(Cl)cc32)CC1` (stereo in doubt; 2q-2): the concentration for half-maximal inhibition (IC50) was determined as 0.047 µM in test [1] and 0.74 µM in test [2].

For `O=C(NC1CCN(CC2CCCCCCC2)CC1)C(O)(c1ccccc1)c1ccccc1`, the results for the IC50 in test [1] and in test [2] were 1.6 µM and over 10 µM, respectively.
